# From ChEMBL document CHEMBL4513216, “Probing the Open Global Health Chemical Diversity Library for Multistage-Active Starting Points for Next-Generation Antimalarials” (ACS Infect Dis, 2020)
# Test: Toxicity liver stage against HepG2, at 10uM
# Assay type: cell-based
# Design: test concentration 10 uM, cell line HepG2-A16-CD81EGFP
# Details: human, HepG2-A16-CD81EGFP cells; read-out: INHIBITION
# Procedure, shortened: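 Uninfected HepG2-A16-CD81EGFP cells, 3 × 10^3 per well, 1536-well, plated on prespotted compound at 10 μM final, parasite-free screening media added to match infected plates; puromycin 10 μM positive, DMSO 0.5% negative; run in parallel with 48 h PbLuc assay at 37 °C, 5% CO2; viability by CellTiter-Glo luminescence, normalized to controls.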
row,Structure (SMILES),cytotoxicity at 10 µM [%]
1,O=C(NCc1cccnc1)c1cn(CCc2ccccc2)nn1,4.39
2,Cc1c(C)n2c(SCC(=O)N3CCCCCC3)nnc2[nH]c1=O,0.0868
3,Cc1cc2nc(CN(C)c3ccccc3)cc(=O)n2o1,0.719
4,O=C(Nc1ccc(F)c(Br)c1)N1CCCC1,2.32
5,Cc1ccc2cccc(Oc3nc(C)c(C(=O)O)s3)c2n1,6.39
6,CC(C)CC1SCC(=O)Nc2c1cnn2-c1ccccc1F (stereo unspecified),-8.62
7,CCN1CCCC1CNC(=O)Cc1c(C)n[nH]c1-c1ccc(OC)cc1 (stereo unspecified),-3.72
8,CC(C)N1CCC(c2ccnc3c(C(=O)N4CCOCC4)ncn23)CC1,-5.89
9,O=C1CCCN1Cc1nnn2c1CN(c1ncccn1)CCC2,-0.0499
10,CN(C)C(=O)N1CCc2c(nnn2C)C1COCC1CC1 (stereo unspecified),12.6
11,Cc1noc([C@H]2COC[C@H]3CN(C(=O)Cc4ccccc4F)C[C@H]32)n1,-8.52
12,CN(C)C(=O)C1OC2(CCN(C(=O)c3ccco3)CC2)c2ccccc21 (stereo unspecified),4.93
13,O=c1cc(Cn2cncn2)nc2n1CCCN(Cc1ccsc1)C2,-0.123
14,O=C(c1cscn1)N1C[C@@H]2C[C@@H](c3nnc(C4CC4)o3)O[C@@H]2C1,-16.9
15,CCn1nc(C)c2ncnc(NCCCn3ccnc3)c21,10.3
16,COc1cc(-c2n[nH]c(CC#N)n2)cc(OC)c1OC,-175
17,CCc1nnc(Nc2cc(C)nc(C3CN(C(=O)C(C)C)CCO3)c2)s1 (stereo unspecified),7.25
18,COCCN1CCCC(c2nccnc2-c2cccc(Cl)c2)C1 (stereo unspecified),3.99
19,Cn1nccc1-c1cccc(CC2CCN(S(C)(=O)=O)C2)n1 (stereo unspecified),4.54
20,CS(=O)(=O)N1CCCC(c2cccc(-c3ccccc3F)n2)C1 (stereo unspecified),-3.81
21,CCCN(CCO)S(=O)(=O)c1ccc2[nH]c(=O)[nH]c2c1,-0.24
22,CC(=O)N1CC(c2ccnc(Nc3nccs3)n2)C1,3.23
23,CN(C)S(=O)(=O)N1CCOC(c2cccc(-c3cncnc3)n2)C1 (stereo unspecified),3.71

row,Structure (SMILES),cytotoxicity at 10 µM [%]
1,CS(=O)(=O)N1CCCC(Cc2ccnc(Nc3ccccn3)c2)C1 (stereo unspecified),5.46
2,Cc1cc(C2CCCN(S(=O)(=O)c3cn(C)cn3)C2)ccn1 (stereo unspecified),3.42
3,O=C(O)c1ccccc1-n1cnc(CN2CCc3ccccc3C2)c1,13.6
4,CN(C)Cc1ccccc1Cn1cncc1-c1cnn(C)c1,6.16
5,CCn1cc(C(=O)NCCc2nc(-c3ccc(C)cc3)n[nH]2)c(C)n1,9.03
6,Cc1cc(C)nc(C2CCCN2C(=O)c2cnco2)n1 (stereo unspecified),-1.45
7,CN1CCCC(c2cccc(CCC(=O)NCC3(C)COC3)n2)C1 (stereo unspecified),-8.24
8,CNc1ncccc1CN1CCCCC1c1cc(C)n2ccnc2n1 (stereo unspecified),-2.17
9,COc1cc(OC)cc(-c2cc(N)on2)c1,7.79
10,Fc1ccc(-c2noc(C3COCCO3)n2)cc1F (stereo unspecified),-1.21
11,COC(=O)N1CCCN(Cn2nc(C)c(Br)c2C)CC1,8.38
12,Cc1noc(CNc2ccccc2CC(=O)N(C)C)n1,2.69
13,Fc1cccc2c1CCC2NCc1cnc(N2CCOCC2)nc1 (stereo unspecified),5.42
14,CC(C)c1ccc(O)c(C(=O)NCc2cc[nH]n2)c1,-1.49
15,CC(C(=O)Nc1cnn(CC(N)=O)c1)c1ccc(Cl)s1 (stereo unspecified),10.9
16,CC(C)N(C)S(=O)(=O)N(C)Cc1cnn(C)c1,7.2
17,Cc1cc(C(=O)Nc2ccc3c(ccn3CCN3CCOCC3)c2)on1,4.29
18,CC1CCC(NC(=O)CNC2(c3ccc(Br)cc3)CCOCC2)CC1 (stereo unspecified),3.46
19,Cc1cnn(CC2CCCN2CC(=O)Nc2nncs2)c1 (stereo unspecified),-2.03
20,Cc1ccc(-c2nc(CN3CCOC(Cn4cncn4)C3)cs2)o1 (stereo unspecified),4.5
21,COc1cc(C(=O)NS(=O)(=O)c2cncc(Br)c2)ccc1C,-2.45
22,Cc1ccc(C(=O)NCCCN(C)S(C)(=O)=O)cc1-n1cccc1,-8.71
23,Cc1ccc(C(=O)N2CCCC2c2nnc3n2CCCCC3)s1 (stereo unspecified),-0.208

row,Structure (SMILES),cytotoxicity at 10 µM [%]
1,Cc1nn(CC(C)C)c(N(C)C)c1CNCCC(=O)NC(C)C,7.45
2,Fc1ccc(OCCCN2CC(n3cccn3)C2)cc1,2.16
3,CC(C)NC(=O)CN1CCSC2(CCCCC2)C1,-13.7
4,CCn1c(C)nnc1Sc1nn2cc(C)nc2s1,-1.99
5,N#Cc1ccc(OC2CCN(CC(=O)NCC3CCCO3)CC2)cc1 (stereo unspecified),34.8
6,COCCC1(CNC(=O)NCC2CCC2)CCC1,-10.1
7,Cn1nccc1C(=O)NC(C)(C)c1noc(C(C)(C)C)n1,8.22
8,Cc1nn(C)cc1CN(C)Cc1cc2c(cc1OC(F)F)OCO2,-3.53
9,CSCC(=O)N1CCCC1c1noc(C2CC2)n1 (stereo unspecified),17
10,NC(=O)CN1CCC(NC(=O)c2ccn(-c3cccc(F)c3)n2)CC1,13.4
11,Cc1ncncc1-c1ccnc(N)n1,-7.22
12,Cc1nccc(N2C[C@@H](CN3CCCC3)[C@@H](CO)C2)n1,-3
13,CC(C)n1ccnc1C1CCN(C(=O)c2ccccn2)CC1,-2.85
14,Cc1ncc(C)c(N2CCC(Cc3ccc(Cl)cc3)(C(=O)O)CC2)n1,-6.28
15,CCc1nc2ccccc2n1C(CC)C(=O)N(C)Cc1nc(C)c[nH]1 (stereo unspecified),-2.53
16,Cc1nccn1Cc1nnc(C2CCCN(c3ncccc3F)C2)n1C (stereo unspecified),-4.93
17,CCc1ccc(C(=O)N2CC[C@](C)(O)[C@H](C)C2)[nH]1,2.27
18,CCn1cc(-c2cc(C(=O)N3CCOCC3)c3cc(Cl)ccc3n2)cn1,-1.53
19,CCn1cc(C(=O)NCCN2CCCc3ccccc32)c(C)n1,4.23
20,Cc1nnc(CNC(=O)CC2CCc3ccccc32)o1 (stereo unspecified),1.58
21,O=C(NCc1ccc2c(c1)CCCO2)C1CNCCO1 (stereo unspecified),-7.49
22,CCc1cc(N2CC(N3CCCCC3C)C2)n2nccc2n1 (stereo unspecified),-4.85
23,CCc1cccc(NC(=O)CCC(=O)N(C)Cc2nc(C)c[nH]2)c1,-1.92

row,Structure (SMILES),cytotoxicity at 10 µM [%]
1,CCCC(C)NCc1cnc(-c2cccc(C)c2)nc1 (stereo unspecified),-11.7
2,CS(=O)(=O)N1CCc2[nH]cnc2C12CCN(C(=O)c1ccccc1)CC2,-2.66
3,Cc1nc(-c2ccncc2)ncc1C(C)NC(=O)CN1CCCC1=O (stereo unspecified),1.74
4,CCCc1nnc(NCCc2noc(C3CCC3)n2)o1,-8.22
5,CN1CCC(Oc2ccc(-n3ccnc3-c3nccn3C)cc2)CC1,-7.41
6,CN(C)CC(c1ccccc1)N(C)C(=O)c1cccc(NCC(=O)O)c1 (stereo unspecified),3.7
7,Cc1cc(C(=O)N2CCCC(c3nccn3Cc3cscn3)C2)on1 (stereo unspecified),-1.32
8,COc1cccc2c1OCC(C(=O)N1CCC(N3CCOC3=O)CC1)C2 (stereo unspecified),-19.7
9,CN(C)C(=O)N1CCN(C(=O)C(c2ccccc2F)N(C)C)CC1 (stereo unspecified),-0.665
10,CCn1cc(S(=O)(=O)N(C)Cc2c(Br)cnn2CC)c(C)n1,3.3
11,Cc1nc(-c2ccc(C(=O)O)cc2)cc(C2CCN(C(C)C)C2)n1 (stereo unspecified),6.62
12,CCc1nccn1C1CCCN(C(=O)c2ccc(OC)c(OC)c2)C1 (stereo unspecified),-20.6
13,Cc1cnn(C2CCCN(C(=O)c3ccc(O)nc3)C2)c1 (stereo unspecified),-2.78
14,CC(C)OCCCNC(=O)CN1C=Nc2ccccc2S1(=O)=O,-5.44
15,Cc1cnn(CC2CCCN2C(=O)c2c(C)noc2C)c1 (stereo unspecified),-6.02
16,Cc1nnc(NC(=O)CN(C)C2CCCN(c3cccnn3)C2)s1 (stereo unspecified),-5.64
17,CC(C)c1nnc2n1CCN(C(=O)CN(C)Cc1ccccc1)C2,-5.17
18,Cc1noc(C(C)N2CCN(CCOCC(F)(F)F)CC2)n1 (stereo unspecified),-1.4
19,Cc1csc(N2CCN(CC(=O)Nc3cc(C)nn3C)CC2C)n1 (stereo unspecified),-10.2
20,Cc1ccc(CC(=O)N2CCc3nnc(N(C)C)cc3C2)s1,-9.01
21,COc1ccc(NC(=O)N(CC2CCOC2)C2CC2)cn1 (stereo unspecified),-6.95
22,Cc1cc(C)n(-c2ccc(CNCc3ccc(F)c(F)c3)cn2)n1,-8.77
23,Cc1cscc1C(=O)N1CCCC1CC(=O)c1cnn(C)c1 (stereo unspecified),-3.4

row,Structure (SMILES),cytotoxicity at 10 µM [%]
1,Cc1cc(C)n(C2CCCN(C(=O)c3c[nH]c(=O)c(Cl)c3)C2)n1 (stereo unspecified),-5.03
2,CN(Cc1cnn(C)c1)C(=O)NCc1csc(Br)c1,0.568
3,c1cnc(-c2nc(CN3CCC(c4ccn[nH]4)CC3)cs2)nc1,-2.97
4,O=C(NCc1ccco1)C1CCCN1Cc1nc(-c2ccco2)no1 (stereo unspecified),-6.46
5,CC(C)c1cc(NC(=O)CN2CCc3ccccc3C2)on1,-4.89
6,CC(=O)N(Cc1ncc(C)o1)C1CCN(CCCc2cnn(C)c2)C1 (stereo unspecified),8.11
7,CN(C)CC1CN(c2ncnc3[nH]ccc23)CCO1 (stereo unspecified),0.89
8,Cc1nn(C)c(C)c1C1CCCN1Cc1nc(C)c2ccccc2n1 (stereo unspecified),-3.9
9,O=C(CC1CCCCC1)N1CCN(C(=O)NCc2ccccn2)CC1,-4.02
10,Cc1cc(C)n(CC2CCCCN2Cc2cscn2)n1 (stereo unspecified),1.78
11,CN(C)CCN1C[C@@H]2CN(C(=O)C3CCOC3)C[C@@H]2C1=O (stereo partly specified),-5.18
12,O=C([C@@H]1COC[C@H]2CN(CC3CC3)C[C@H]21)N1CCC(F)CC1,9.29
13,O=C(NCc1ccccn1)[C@]12COC[C@H]1CN(C1CCC1)C2,-6.82
14,COc1ncccc1CN1C[C@@H]2COC[C@]2(COCC2CC2)C1,5.37
15,CN(C)C(=O)COC[C@@]12CCC[C@@H]1CN(C1CCC1)C2,-1.25
16,COc1ccc(CN2CC[C@H]3CO[C@H](CNC(=O)N(C)C)[C@H]3C2)cc1,1.07
17,c1cncc(CN2CCCC3(COCCN(c4cnccn4)C3)C2)c1 (stereo unspecified),-0.0653
18,O=C(Nc1cccnc1)[C@@H]1CCO[C@@H]2CCN(Cc3cccnc3)C[C@@H]21,4.78
19,CNc1nc(C(=O)N2C[C@@H]3CC[C@H]2CN(C2CCOCC2)C3)cs1,4.84
